In the library only some 1.4% were active in any assay of this set; here they are far more common.
PLC-beta3 inh: PLC-beta3 (human) inhibition, primary screen. inhibition, % at 12.2 µM. Purified PLC-beta3, fluorogenic substrate, fluorescence. AID 720704. Q01970. 370,000 tested, 0.18% active; in the data active means inhibition above about 11%;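 further: 0% = median of compound wells on plate and 100% = full blocker control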
Target sequence (Q01970 whole entry, looked up): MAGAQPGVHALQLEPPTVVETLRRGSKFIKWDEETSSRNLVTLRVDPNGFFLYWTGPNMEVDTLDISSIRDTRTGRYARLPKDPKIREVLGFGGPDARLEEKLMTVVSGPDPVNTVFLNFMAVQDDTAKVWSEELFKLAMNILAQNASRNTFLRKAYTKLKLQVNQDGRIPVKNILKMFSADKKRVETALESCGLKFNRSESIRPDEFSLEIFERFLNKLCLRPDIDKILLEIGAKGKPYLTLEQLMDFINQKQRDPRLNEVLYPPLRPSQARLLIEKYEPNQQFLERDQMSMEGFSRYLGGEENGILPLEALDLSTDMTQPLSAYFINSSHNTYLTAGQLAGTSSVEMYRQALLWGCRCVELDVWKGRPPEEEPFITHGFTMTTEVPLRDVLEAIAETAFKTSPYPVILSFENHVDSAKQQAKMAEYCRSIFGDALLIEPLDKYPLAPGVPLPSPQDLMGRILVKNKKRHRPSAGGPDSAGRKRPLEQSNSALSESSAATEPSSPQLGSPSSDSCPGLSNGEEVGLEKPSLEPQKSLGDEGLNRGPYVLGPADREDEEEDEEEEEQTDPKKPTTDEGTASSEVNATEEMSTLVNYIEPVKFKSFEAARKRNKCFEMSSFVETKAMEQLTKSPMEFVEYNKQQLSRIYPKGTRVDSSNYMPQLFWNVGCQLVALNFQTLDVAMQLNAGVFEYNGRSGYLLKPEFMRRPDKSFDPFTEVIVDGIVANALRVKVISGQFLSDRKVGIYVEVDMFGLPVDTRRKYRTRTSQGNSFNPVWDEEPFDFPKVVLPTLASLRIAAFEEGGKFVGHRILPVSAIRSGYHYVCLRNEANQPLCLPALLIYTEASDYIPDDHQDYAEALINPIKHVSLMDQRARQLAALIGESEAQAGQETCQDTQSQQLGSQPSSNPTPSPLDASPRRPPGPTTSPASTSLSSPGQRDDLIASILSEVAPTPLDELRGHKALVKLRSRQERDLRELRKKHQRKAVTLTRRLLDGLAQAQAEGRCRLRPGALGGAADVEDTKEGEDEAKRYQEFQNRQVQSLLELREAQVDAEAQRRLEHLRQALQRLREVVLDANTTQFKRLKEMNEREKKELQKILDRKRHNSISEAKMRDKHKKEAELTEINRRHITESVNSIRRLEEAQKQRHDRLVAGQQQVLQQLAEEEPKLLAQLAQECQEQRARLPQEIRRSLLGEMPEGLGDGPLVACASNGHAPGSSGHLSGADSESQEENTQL
DNA FID counter: fluorescent intercalator displacement, NS3 helicase counter-screen; 290,000 tested, 0.17% active; DNA fluorescent intercalator displacement, fluorescence; inhibition, % at 7.9 µM; in the data active means inhibition above about 37%;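 further: 0% = vehicle and 100% = reference compound; higher means more ethidium bromide displaced from hairpin DNA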
PLC-gamma1 inh: PLC-gamma1 (human) inhibition, primary screen. inhibition, % at 12.2 µM. 370,000 tested, 0.84% active. purified PLC-gamma1, fluorogenic substrate, fluorescence. P19174; in the data active means inhibition above about 9.5%
DDE Tn6 FP inh: DD(E)-Tn6 binding inhibition, primary FP screen. P02675. Fibrin DD(E) TRITC-Tn6 fluorescence polarization displacement. inhibition, % at 8.3 µM. 370,000 tested, 0.21% active;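 active means inhibition above a per-campaign cutoff: mean of compounds within control limits plus 3 SD, cut at about 15% in these data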;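 further: 0% = median of all compound wells on the plate and 100% = blocking peptide control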
DDE Tn7 FP inh: DD(E)-Tn7 binding inhibition, primary FP screen; P02675; AID 720508; FP displacement of FITC-Tn7 peptide from fibrin DD(E); 0% = median of compound wells per plate; 370,000 tested, 0.13% active; inhibition, % at 8.3 µM;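 active means inhibition above the mean of compounds falling within the control limits plus 3 SD of them, cut at about 14% in these data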;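 further: 0% = plate median of compound wells and 100% = 10 µM Aha-Tn7 peptide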
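Test system – human fibrin DD(E) · Times – 10 min preincubation, 3 h with tracer, room temperature · Detection – fluorescence polarization of the labelled Tn7 tracer · Measure – percent inhibition normalized to high-control wells · Benchmarks – high control wells with 10 µM unlabelled Aha-Tn7 peptide (full inhibition) · Repeats – singlicate testing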
DDE Tn7 confirm: confirmation of inhibitors of Tn7 binding to human fibrin DD(E). shares compounds with DDE Tn7 FP inh. FP displacement of TRITC-Tn7 peptide from DD(E); 0% set at plate's compound-well median. inhibition, % at 8.3 µM. 460 tested, 5% active;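 active means inhibition above the campaign cutoff, the mean of compounds within control limits plus 3 SD, cut at about 14% in these data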;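 further: 100% = median FP of high control wells holding Aha-Tn7 inhibitor peptide; displacers lower polarization since freed probe rises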
Tn7 DDE ctr: DD(E)-Tn7 binding inhibition, counter-screen; shares compounds with DDE Tn7 FP inh; fibrin DD(E), TRITC-Tn7 probe displacement, fluorescence polarization; 460 tested, 3% active; inhibition, % at 8.3 µM;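 active means inhibition above the cutoff, the mean of compounds lying between the control bounds plus 3 SD of those compounds, cut at about 17% in these data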;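 further: 0% = median of compound sample wells and 100% = excess unlabeled Aha-Tn7 peptide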
Starred values were filed as active, the others as inactive; i = inactive; . = not tested or not shown.

SMILES	PLC-beta3 inh	DNA FID counter	PLC-gamma1 inh	DDE Tn6 FP inh	DDE Tn7 FP inh	others
Cc1ccc(-c2cc3c(nn2)-c2ccccc2C3=O)cc1	0	4	3	0	2
CC(=O)c1cccc(NC(=O)Nc2cnn(Cc3ccc(F)cc3)c2)c1	2	-7	1	0	2
Clc1ccc(/C=N/c2c(-c3ccco3)nc3ccccn23)cc1	-150	-10	-146	-8	0
COc1cccc(OC)c1C(=O)Nc1sc2c(c1C#N)CCC2	-77	-7	-61	-2	14*	DDE Tn7 confirm=-5;Tn7 DDE ctr=-9
COc1ccc(OC)c(S(=O)(=O)NCCO)c1	-2	8	-4	10	-4
C#CCOCCOCCOCCNc1nc(N2CCOCC2)nc(N2CCN(C(=O)[C@H]([C@@H](C)O)n3cc(CCCCN)nn3)CC2)n1	2	-1	1	4	-6
O=C(CSc1nc2ncc(Br)cc2[nH]1)c1cccc([N+](=O)[O-])c1	3	3	1	-3	4
O=C1CC(c2ccco2)Sc2ccccc2N1 (configuration not stated)	-2	-3	4	5	2
COc1ccc(Cc2c(O)nc(SCC(=O)N3CCOCC3)[nH]c2=O)cc1	-2	-3	-15	9	4
CCc1nc2ccc(C(=O)NCCc3ccccc3OC)cc2nc1CC	-8	-51	-1	6	14*	DDE Tn7 confirm=4;Tn7 DDE ctr=6
NC(=O)C(CCc1nc2ccccc2[nH]1)NS(=O)(=O)c1ccccc1 (configuration not stated)	0	.	3	5	15*	DDE Tn7 confirm=6;Tn7 DDE ctr=0
CCc1nnc(NC(=O)C2CCCN(c3nc4ccccc4s3)C2)s1 (configuration not stated)	-88	-13	11*	9	8
O=C(OCc1cn([C@H]2CN(C(=O)C3CCCCC3)[C@@H](c3ccccc3)C[C@@H]2O)nn1)c1ccccc1	-2	.	-1	7	15*	DDE Tn7 confirm=3;Tn7 DDE ctr=6
CCOc1ccc(Cl)cc1S(=O)(=O)N1CCC(C(=O)N2CCCC2)CC1	-2	-37	-2	-1	11
COc1cc(/C=C2/SC(=S)N(Cc3ccccc3)C2=O)cc(Cl)c1O	-47	18	-29	5	5
CC1(C)c2[nH]c3ccccc3c2C[C@@H]2C(=O)N(Cc3ccc(F)cc3)C(=O)N21	-15	.	-8	3	17*	DDE Tn7 confirm=13;Tn7 DDE ctr=9
COc1ccc(CC(C)N2CCN(Cc3ccccc3)CC2)cc1OC (configuration not stated)	.	38*	.	.	.
COc1ccc(-c2ccc([C@H]3[C@H]4C=CC[C@@H](C)[C@@H]4C(=O)N3Cc3ccccc3)c(F)c2)cc1OC	-5	.	-3	-9	14*	DDE Tn7 confirm=2;Tn7 DDE ctr=-12
CC(=O)Nc1ccc(NC(=O)[C@@H](NC(=O)c2ccccc2F)C(C)C)cc1	-4	-7	5	10	15*	DDE Tn7 confirm=3;Tn7 DDE ctr=3
COC(=O)[C@@H]1C[C@@H](c2ccccc2)[C@H](C)C1(C)C	6	.	9.7*	0	6
CCOC(=O)c1c(C)[nH]c(C)c1C(=O)COC(=O)C1CC(=O)N(CCc2ccccc2)C1 (configuration not stated)	0	.	-1	1	5
CC1=CC(c2ccc(Cl)cc2)n2nc(NS(=O)(=O)c3ccc(C)cc3)nc2N1 (configuration not stated)	i	-40	i	14	14*	DDE Tn7 confirm=5;Tn7 DDE ctr=2
COc1ccc2[nH]c(=O)c(CN(C)C(=O)c3ccncc3)cc2c1	-24	-4	-19	-1	15*	DDE Tn7 confirm=-2;Tn7 DDE ctr=-4
CC1(C)Oc2cc(N)c([N+](=O)[O-])cc2O1	10	1	32*	-6	-6

Bioassay records deposited in PubChem by The Scripps Research Institute Molecular Screening Center.
